Measured values published in ChEMBL document CHEMBL5137045, “Discovery of 2-(furan-2-ylmethylene)hydrazine-1-carbothioamide derivatives as novel inhibitors of SARS-CoV-2 main protease” (Eur J Med Chem, 2022).

Molecular target: Replicase polyprotein 1ab (Severe acute respiratory syndrome coronavirus 2) (UniProt P0DTD1)
Assay: Inhibition of SARS CoV-2 main protease at 50 uM using DABCYL-KTSAVLQSGFRKM-E(EDANS)-NH2 as substrate preincubated for 30 mins followed by substrate addition and measured after 20 mins relative to control
Settings: time 50.0 min
How it was run: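 FRET protease assay in 40 mM PBS, 100 mM NaCl, 1 mM EDTA, 0.1% Triton, pH 7.3. M^pro (0.5 μM) was preincubated with inhibitor 30 min at room temperature, then 20 μM substrate was added. Cleavage fluorescence (ex 360/em 460 nm) was read for 20 min. This covers preliminary screening and IC50; IC50 from Hill1 fit.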

| SMILES | inhibition |
| --- | --- |
| Nc1nonc1-c1nc2ccccc2n1CC(=O)N/N=C/c1ccc(-c2ccc([N+](=O)[O-])cc2)o1 | 30.1% |
| COCc1c(Br)c(C)nc(OCC(=O)N/N=C/c2ccc(-c3ccc(Cl)c(C(=O)O)c3)o2)c1C#N | 38.3% |
| NC(=S)N/N=C/c1ccc(-c2ccc(Cl)c(Cl)c2)o1 | 49.8% |
| Cc1c(NC(=S)NC(=O)c2cccc(I)c2)c(=O)n(-c2ccccc2)n1C | < 20% |
| CC1=NN(c2cccc(C(=O)O)c2)C(=O)/C1=C\c1ccc(-c2cccc(C(=O)O)c2)o1 | 28.5% |
| Nc1nonc1-c1nc2ccccc2n1CC(=O)N/N=C/c1ccc(-c2cccc(C(F)(F)F)c2)o1 | 25.5% |
| O=[N+]([O-])c1cccc(-c2ccc(/C=N/NC(=S)Nc3ccccc3)o2)c1 | < 20% |
| Cc1c(NC(=S)N/N=C/C(Cl)=C/c2ccc([N+](=O)[O-])cc2)c(=O)n(-c2ccccc2)n1C | 21.2% |
| O=C(Cn1c2ccccc2c(=O)c2ccccc21)N/N=C/c1ccc(-c2cc([N+](=O)[O-])ccc2Cl)o1 | < 20% |
| Cc1c(NC(=S)NC(=O)c2ccncc2)c(=O)n(-c2ccccc2)n1C | < 20% |
| Cc1cc(C(=O)O)ccc1-c1ccc(/C=N/NC(=S)NCc2ccccc2)o1 | 55.9% |
| O=C(O)c1cccc(-c2ccc(/C=N/NC(=S)Nc3cccc(C(F)(F)F)c3)o2)c1 | 43% |
| Cc1c(NC(=S)NC(=O)c2ccc(F)cc2)c(=O)n(-c2ccccc2)n1C | < 20% |
| Cc1cccc(C(=O)NC(=S)Nc2c(C)n(C)n(-c3ccccc3)c2=O)c1 | < 20% |
| C=CCNC(=S)N/N=C/c1ccc(-c2ccc([N+](=O)[O-])cc2)o1 | 51.4% |
| O=C1NC(=S)N/C1=C/c1ccc(-c2ccccc2C(=O)O)o1 | < 20% |
| CCOC(=O)c1ccc(-c2ccc(/C=N/NC(=O)Cn3c4ccccc4c(=O)c4ccccc43)o2)cc1 | < 20% |
| CNC(=S)N/N=C/c1ccc(-c2cccc(C(=O)O)c2)o1 | 22.2% |
| N#Cc1c(/N=C/c2ccc(-c3ccc(Cl)c(C(=O)O)c3)o2)sc2c1CCCC2 | < 20% |
| O=C(O)c1ccc(-c2ccc(/C=N/NC(=S)Nc3ccc(Cl)cc3)o2)cc1 | 27.5% |
| N#C/C(=C\c1ccc(-c2cccc(C(=O)O)c2)o1)c1nc2ccccc2[nH]1 | < 20% |
| O=C(N/N=C/c1ccc([N+](=O)[O-])o1)c1c[nH]c2ccccc12 | < 20% |
| O=[N+]([O-])c1ccc(-c2ccc(/C=N/c3cccc(-c4nc5ccccc5o4)c3)o2)cc1 | 21.3% |
| Cc1ccc(-c2ccc(/C=N/NC(=O)Cn3c4ccccc4c(=O)c4ccccc43)o2)cc1[N+](=O)[O-] | 55.4% |

| SMILES | inhibition |
| --- | --- |
| NC(=S)N/N=C/c1ccc(-c2ccc3ccccc3c2)o1 | 54.1% |
| NC(=S)N/N=C/c1ccc(-c2ccc(C(=O)O)cc2)cc1 | 64% |
| O=C(O)c1ccc(-c2ccc(/C=N/NC(=S)Nc3cccc(C(F)(F)F)c3)o2)cc1 | 38.6% |
| CCOC(=O)N/N=C/c1ccc(-c2cccc(C(=O)O)c2)o1 | 29.4% |
| C=CCNC(=S)N/N=C/c1ccc(-c2cc(C(=O)O)cc(C(=O)O)c2)o1 | 34.2% |
| Cc1ccc(OCC(=O)N/N=C/c2ccc(-c3cc([N+](=O)[O-])ccc3Cl)o2)c(C)c1 | < 20% |
| Cc1c(NC(=S)NC(=O)c2cccc(Br)c2)c(=O)n(-c2ccccc2)n1C | < 20% |
| Cc1ccc(C(=O)NC(=S)Nc2c(C)n(C)n(-c3ccccc3)c2=O)cc1 | < 20% |
| O=C(Cn1c2ccccc2c(=O)c2ccccc21)N/N=C/c1ccc(-c2ccc(O)c(C(=O)O)c2)o1 | 54.5% |
| CCOC(=O)c1ccc(NC(=S)Nc2c(C)n(C)n(-c3ccccc3)c2=O)cc1 | < 20% |
| N=C1S/C(=C/c2ccc(-c3cccc(C(=O)O)c3)o2)C(=O)N1c1nonc1N | 30.3% |
| O=C(O)c1cc(-c2ccc(/C=N/Nc3nc4nonc4nc3Nc3ccc(Br)cc3)o2)ccc1O | 45.9% |
| C=CCNC(=S)N/N=C/c1ccc(-c2ccccc2[N+](=O)[O-])o1 | 28.4% |
| O=C1NN(c2ccc(F)cc2)C(=O)/C1=C\c1ccc(-c2cccc(C(=O)O)c2)o1 | 33.8% |
| Cc1c(NC(=S)NCc2ccco2)c(=O)n(-c2ccccc2)n1C | < 20% |
| CCNC(S)=Nc1c(C)n(C)n(-c2ccccc2)c1=O | < 20% |
| Cc1c(/N=C/c2ccc(-c3cccc([N+](=O)[O-])c3)o2)c(=O)n(-c2ccccc2)n1C | < 20% |
| COc1ccccc1OCC(=O)N/N=C/c1ccc(-c2cccc([N+](=O)[O-])c2)o1 | 24.2% |
| Cc1c(NC(N)=S)c(=O)n(-c2ccccc2)n1C | < 20% |
| O=c1sn(-c2cccc3ccccc23)c(=O)n1Cc1ccccc1 | 98.6% |
| O=C(CNC(=O)c1ccccc1F)N/N=C/c1ccc([N+](=O)[O-])o1 | < 20% |
| O=C(CSc1nnnn1-c1ccccc1)N/N=C/c1ccc(-c2ccccc2C(=O)O)o1 | 45.3% |
| O=C(O)c1ccc(-c2ccc(/C=N/NC(=S)NC3CCCCC3)o2)cc1 | 37.3% |
| CSC1=NSC2=NC(=O)/C(=C\c3ccc(-c4cccc(C(=O)O)c4)o3)C(=N)N12 | < 20% |

| SMILES | inhibition |
| --- | --- |
| O=C(O)c1cccc(-c2ccc(/C=N/NC(=S)Nc3ccc(Cl)cc3)o2)c1 | 43.8% |
| Cc1ccc([N+](=O)[O-])cc1-c1ccc(/C=N/NC(=O)Cn2c3ccccc3c(=O)c3ccccc32)o1 | 22.5% |
| Cc1c(NC(=S)NCCCN(C)C)c(=O)n(-c2ccccc2)n1C | < 20% |
| Cc1c(NC(=S)NC(=O)COc2ccccc2)c(=O)n(-c2ccccc2)n1C | < 20% |
| NC(=S)N/N=C/c1ccc(-c2cccc3ccccc23)o1 | 73.2% |
| C/C(=N\NC(=S)Nc1c(C)n(C)n(-c2ccccc2)c1=O)c1cccc([N+](=O)[O-])c1 | < 20% |
| CC1=NN(c2ccc(C)c(Cl)c2)C(=O)/C1=C\c1ccc(-c2ccc(C(=O)O)cc2)o1 | < 20% |
| Cc1c(C(=O)N/N=C/c2ccc(-c3ccc(Cl)c(C(=O)O)c3)o2)sc(N)c1C#N | 35.8% |
| COc1cc([N+](=O)[O-])ccc1-c1ccc(/C=N/NC(=O)Cn2c3ccccc3c(=O)c3ccccc32)o1 | 26% |
| O=C(O)c1cc(N/N=C/c2ccc(-c3ccc(Cl)c(C(=O)O)c3)o2)ccc1Cl | 28.2% |
| Cc1cc(-c2ccc(/C=N/NC(=O)C(NC(=O)Cc3ccco3)C(C)C)o2)cc([N+](=O)[O-])c1C (stereo not given) | 62.8% |
| O=C(N/N=C/c1ccc(-c2ccc([N+](=O)[O-])cc2)o1)c1cc2ccccc2cc1O | < 20% |
| Nc1nonc1-c1cc2ccccc2n1CC(=O)N/N=C/c1ccc(-c2cccc(C(=O)O)c2)o1 | < 20% |
| CC1=CC2=NC(=O)/C(=C\c3ccc(-c4cccc(C(=O)O)c4)o3)C(=N)N2O1 | < 20% |
| O=C(O)c1cc(-c2ccc(/C=C3\NC(=O)N(Cc4ccccc4F)C3=O)o2)ccc1Cl | 53.4% |
| O=C(O)c1cccc(-c2ccc(/C=N/NC(=O)C3COc4ccccc4O3)o2)c1 (stereo not given) | 33.7% |
| Nc1nnnn1CC(=O)N/N=C/c1ccc(-c2ccccc2C(=O)O)o1 | 34.5% |
| COc1c(C(=O)O)cccc1-c1ccc(/C=N/NC(N)=S)o1 | 79.8% |
| Cc1c(NC(=S)N(C)CCC#N)c(=O)n(-c2ccccc2)n1C | < 20% |
| O=C(N/N=C/c1ccc([N+](=O)[O-])o1)c1ccc(O)cc1O | < 20% |
| O=C(N/N=C/c1ccc(-c2cccc(C(=O)O)c2)o1)Nc1ccc(Cl)cc1 | 44.6% |
| O=C(NCCCn1ccnc1)/C(=C\c1ccc(-c2cccc([N+](=O)[O-])c2)o1)NC(=O)c1ccccc1 | 28.8% |
